Compound activity: PubChem, Broad Institute
Most compounds without a hit are left out; they make up all but 4.4% or so of the library.
T cruzi repl – inhibitors of intracellular T. cruzi growth, primary screen, luminescence, NIH3T3 host cells. actives 1.4% (n = 300,000). inhibition, % (no concentration beside the values). T. cruzi beta-gal in NIH3T3, 90 h;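 active = mean inhibition across valid replicates above about 55%, limit read from the data; inconclusive = mean below that limit but half or more replicates reach it; inactive = mean below it, under half of replicates reach it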;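 note: signal also drops with host cell toxicity which is not excluded here; 0% = plate median of DMSO wells and 100% = zero luminescence signal; higher percent means less beta-gal luminescence so fewer parasites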
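System: NIH/3T3 fibroblasts plus reporter T. cruzi. Medium: DMEM plus 2% FBS. Probe or stimulus: 5000 reporter trypomastigotes per well. Compound: single 50 nL compound addition per well in DMSO. Incubation: co-culture of at least 90 h after 3 h attachment. Detection: GalScreen β-gal luminescence, detergent lysis, 60 min. Evaluation: parasite load inhibition, %.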
HSF-1 act – HSF-1 activators, primary screen, NIH3T3-HGL cells, MG132 stress, luminescence, single point; NIH3T3-HGL HSF-1 luciferase reporter, 8 h; 100% = twice DMSO control signal; actives 1.7% (n = 300,000); activation, % at 9 µM;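 active = mean replicate activation of at least 50% with a set share of replicates each reaching 50%; inconclusive = only one of those two conditions met; inactive = mean below 50% and too few replicates reaching it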;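 note: 0% = median of the neutral control wells and 100% = twice that signal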
HSF1 inh – HSF1 inhibitors in luciferase reporter cells, primary screen, cell-based, NIH3T3, luminescence; activity change, negative = inhibition, % at 7.5 µM (by protocol); NIH3T3-HGL HSE-luciferase, MG132-induced, luminescence 8 h; stronger effect = lower value; actives 0.77% (n = 300,000);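 active = more than half of replicate wells show activity change below -50%, luminescence cut by over half; inconclusive = some wells, but at most half, below -50%; inactive = no replicate well below -50%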;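 note: luciferase reports HSF-1 transcriptional activity via heat shock element; 0% = median of DMSO wells and -100% = zero luminescence signal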
Calb FLC – C. albicans growth inhibition with fluconazole, primary screen, CaCi-2 strain, Alamar Blue fluorescence; C. albicans CaCi-2 + fluconazole, 48 h; actives 0.57% (n = 300,000); AID 1979, 2009; growth inhibition, % (concentration not given with the values);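 active = growth inhibition above about 58% in most replicates, limit read from the data, passing the limit was not always enough; inconclusive = exactly half the replicates above a set limit; inactive = most replicates below a set limit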;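 note: all wells also contain fluconazole at 8 µg/ml as a sub-toxic cotreatment; 0% = median of DMSO wells and 100% = median of geldanamycin control wells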
HIF activator – HIF pathway transcriptional activators, primary screen, cell-based, U2OS HRE-luciferase, luminescence | U2OS HRE-luciferase reporter; normalized: DMSO 0%, desferrioxamine 100% | activation, % at 7.5 µM (by protocol) | actives 0.32% (n = 300,000);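 active = mean activation of at least 10% of the iron chelator positive control signal, with at least half of replicates also reaching 10%; inconclusive = mean and replicate majority disagree about reaching 10%; inactive = mean and most replicates under 10%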
* = called active by the depositor; ? = inconclusive; nt = no result shown.

SMILES | T cruzi repl | HSF-1 act | HSF1 inh | Calb FLC | HIF activator
O=C(Cc1ccccc1)NNc1ccc2ccccc2c1 | 9 | -67 | -63* | ? | -19
COC(=O)c1cc(OC)c(OC)cc1NC(=S)N1CCCC1 | 52 | 62* | 26 | -2 | 0
CCOC(=O)CNC(=O)CSc1nnc(-c2c[nH]c3ccccc23)n1CC | 5 | 11 | 0 | -2 | 0
CN(C)C(=O)c1ccc2c(c1[N+](=O)[O-])C(=O)c1ccccc1C2=O | 13 | 21 | 14 | -3 | 0
O=C1CCCC2=C1C(Cc1ccccc1)C1=C(CCCC1=O)O2 | 9 | 2 | 4 | 2 | 351*
O=C(CSc1ccc(-c2ccccn2)nn1)NCc1ccc(F)cc1 | -5 | 3 | 3 | -27 | 0
CCc1cc(C(=O)c2ccccc2OC)c(N)s1 | 23 | -4 | 4 | 9 | nt
O=C(c1ccccc1)c1ccc(OCCCN2CCCC2)cc1 | 55* | 3 | 1 | 5 | 1
S=C(NCCC(c1ccccc1)c1ccccc1)Nc1ccc(Cl)cc1 | 31 | 54* | 41 | 4 | 0
CN(C)CCCNC(=O)c1cc2c3ccccc3n(C)c2s1 | 74* | -12 | -1 | ? | 0
CN(C)c1ccc(/C=N/NC(=O)C2COc3ccccc3O2)o1 (stereo not drawn) | -4 | -84 | -78* | 3 | -1
Cc1ccc(-c2cc(-c3ccc4c(c3)OCO4)c(C#N)c(N)n2)o1 | 15 | 12 | 4 | 26 | 1
CCOC(=O)c1c(S(=O)(=O)N2CCCCC2C)c(C)n(C)c1C (stereo not drawn) | -8 | -91 | -88* | 25 | nt
Cc1cc(/C=C2\SC(=O)N(C)C2=O)c(C)n1-c1ccc(O)cc1 | 4 | -74 | -70* | 13 | 0
Cc1ccc(-c2nn(-c3cc(N4CCNCC4)ccc3[N+](=O)[O-])c(=O)c3ccccc23)cc1 | 73* | 14 | -2 | 12 | -1
Cc1ccccc1N=CC1=C(O)c2ccccc2C1=O | -6 | -24 | -9 | -3 | -6
CCOC(=O)c1cn(-c2c(Cl)cccc2Cl)c2cc(Cl)c([N+](=O)[O-])cc2c1=O | 1 | 104* | 56 | ? | 0
COc1ccc(CN2CCNC(=O)C2CC(=O)NC2CCCCC2)c(OC)c1 (stereo not drawn) | 8 | 23 | -1 | -30 | -2
Cc1c(NC(=O)c2ccc(C(C)(C)C)cc2)cccc1[N+](=O)[O-] | 12 | 72* | 41 | -5 | 2
Cc1[nH]c2ccccc2c1C(=O)C(=O)NCc1ccco1 | 3 | 0 | 4 | -7 | 0
Cc1cc(C(=O)Nc2ccc3c(c2)CCC3)ccc1[N+](=O)[O-] | 14 | 55* | 28 | -6 | 3
CN(C(=O)CSc1nc(N)cc(N)n1)C1CCS(=O)(=O)C1 (stereo not drawn) | -6 | -5 | -7 | 16 | 0
O=C1NCCN/C1=C\C(=O)c1ccc(Cl)cc1 | 1 | 24 | -1 | -21 | 4
Cc1cc(C)n2nc(CC#N)c(C#N)c2n1 | -8 | -3 | -5 | -4 | 0
CCN(C(=O)COC(=O)/C=C/c1c(C)nn(Cc2ccc(C)cc2)c1C)C1CCS(=O)(=O)C1 (stereo not drawn) | 6 | -19 | -11 | 15 | -1
SMILES | T cruzi repl | HSF-1 act | HSF1 inh | Calb FLC | HIF activator
CC12CCC(C(=O)NCc3ccc(F)cc3)(OC1=O)C2(C)C (stereo not drawn) | -2 | -6 | 7 | 21 | 0
O=C(NCc1cccnc1)c1cc(S(=O)(=O)N2CCCC2)c(Cl)cc1Cl | -5 | 14 | -4 | 3 | -9
C=C(C(=O)c1ccccc1)C(C(=C)C(=O)c1ccccc1)c1ccc(OC)cc1 | 55* | 143* | 129 | 2 | 0
CN(C)S(=O)(=O)c1cccc(NC(=O)COC(=O)c2c[nH]c(=O)[nH]c2=O)c1 | -6 | 4 | -3 | -33 | 0
COc1cc(/C=c2\s/c(=C\C(=O)C(C)(C)C)[nH]c2=O)cc(OC)c1OC | 19 | 15 | 7 | 9 | 0
COc1ccc(Nc2ncnc3sc(-c4ccccc4)cc23)cc1 | 31 | -78 | -71* | -3 | 0
O=C(/C=N/NC(=O)c1ccccc1Br)c1ccccc1 | -16 | 59* | 12 | 5 | 3
c1ccc(Nc2nc(-c3ccncc3)cs2)cc1 | 65* | 32 | 21 | 4 | 3
S=C(NCC1CCCO1)N1CCN(c2nc(-c3ccccc3)cs2)CC1 (stereo not drawn) | 4 | -11 | 4 | 3 | -1
COC(=O)C1C/C(=N\NS(=O)(=O)c2ccc(C)cc2)c2ccsc2C1 (stereo not drawn) | -20 | -9 | 0 | 5 | 0
COc1ccc(OC)c2c1sc(=NC(=O)C1COc3ccccc3O1)n2C (stereo not drawn) | 29 | 17 | 3 | 7 | 0
CCN1C(=O)c2ccccc2S(=O)c2ccc(C(=O)N3CCCC3)cc21 (stereo not drawn) | 4 | -88 | -85* | 8 | 0
O=C(CN1C(=O)COc2ccc(S(=O)(=O)N3CCCCC3)cc21)NCc1ccccc1Cl | -1 | -37 | ? | 2 | 0
CCCc1cc(C(=O)Nc2cccnc2Cl)no1 | -9 | 30 | 8 | 0 | 4
CCOC(=O)c1c(NC(=O)Cn2cc([N+](=O)[O-])cn2)sc2c1CCC2 | 9 | -4 | 3 | 0 | 0
Cc1c(N=C2SCC(=O)N2/N=C\c2ccc(Br)cc2)c(=O)n(-c2ccccc2)n1C | 1 | 67* | 21 | 2 | 0
CCOC(=O)c1c(S(=O)(=O)N2CCCC(C)C2)c(C)n(C)c1C (stereo not drawn) | 7 | -13 | -6 | 6 | -1
c1csc(-c2cnc3ccccc3n2)c1 | 11 | 53* | 11 | 15 | 3
O=C(Nc1nc2ccc(F)cc2s1)c1ccccn1 | 52 | 110* | 60 | 10 | -1
CCOc1ccc2nc(COC(=O)c3cccc([N+](=O)[O-])c3)c(C(C)=O)[n+]([O-])c2c1 | -15 | 69* | 27 | -3 | 0
COc1cc(CNCCc2ccc(S(N)(=O)=O)cc2)ccc1OCc1ccc(Cl)cc1 | 66* | 30 | 9 | 0 | 1
Nn1c(=O)c2ccccc2n2c(SCc3ccccc3)nnc12 | 5 | -76 | -68* | -3 | 0
CC1=C(C(=O)Nc2ccccc2F)C(c2ccsc2)C2=C(CC(c3ccccc3)CC2=O)N1 (stereo not drawn) | 56* | 5 | 2 | -5 | 0
COc1cc(C(=O)Nc2ccc3c(c2)N(C(=O)CCN(C)C)c2ccccc2CC3)cc(OC)c1OC | 79* | 12 | 8 | -25 | 0
COc1ccc(-n2c(-c3ccccc3)nnc2-c2ccc(Cl)cc2)cc1 | 40 | -11 | 2 | 2 | 0
